Laboratory results: ChEMBL document CHEMBL1138564, “Microwave-induced synthesis and anti-microbial activities of 7,10,11,12-tetrahydrobenzo[c]acridin-8(9H)-one derivatives” (2009)
Values after ≈ are worked out from the molar mass of the structure shown. Active and inactive are the calls of the source. No cut-off for these calls is given here.

Tests used:
Assay type in all cases: functional
[1] = system: Salmonella typhimurium; assay: Antimicrobial activity against Salmonella Typhimurium NCIM 2501 at 500 ug/disk after 24 hrs by disk diffusion method
How it was run: (§1)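 Disc diffusion. 100 µl of bacterial suspension at 10⁸ CFU/ml was spread on Mueller–Hinton agar. Discs loaded with test compound dissolved in DMSO were placed on the lawn, with a DMSO-only disc as negative control. Plates were incubated at 37 °C for 24 h, and the inhibition zone diameter was measured.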

[2] = system: Aspergillus flavus; assay: Antimicrobial activity against Aspergillus flavus NCIM 902 after 72 hrs by serial dilution method; details: NCIM 535, 72 h, in the assay text read “NCIM 535” for “NCIM 902”
How it was run: (§2)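 MIC by broth dilution in Sabouraud's dextrose broth, only for fungi sensitive in disc diffusion. Two-fold serial dilutions of compounds are made in 1 ml broth per tube, range 3.9 to 1000. Inoculated tubes are incubated at 27 °C for 72 h.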

[3] = system: Klebsiella aerogenes; assay: Antimicrobial activity against Klebsiella aerogenes NCIM 2239 at 1000 ug/disk after 24 hrs by disk diffusion method
How it was run: (§3)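 Disc diffusion on Mueller–Hinton agar. 100 µl of bacterial suspension at 10⁸ CFU/ml is spread on the plate. Discs carry test compounds at two loadings, dissolved in DMSO; DMSO alone serves as negative control. Ofloxacin disc is the positive reference. Plates are incubated at 37 °C for 24 h, and the inhibition zone diameter is measured.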

[4] = system: Bacillus subtilis; assay: Antimicrobial activity against Bacillus subtilis NCIM 2063 at 1000 ug/disk after 24 hrs by disk diffusion method; details: NCIM 2063, 24 h, read-out: DIZ; how it was run: as §3
[5] = system: Proteus vulgaris; assay: Antimicrobial activity against Proteus vulgaris NCIM 2027 at 500 ug/disk after 24 hrs by disk diffusion method; how it was run: as §3
[6] = system: Aliivibrio fischeri; assay: Antimicrobial activity against Vibrio fischeri NCIM 2154 at 1000 ug/disk after 24 hrs by disk diffusion method; details: NCIM 2154, 24 h, read-out: DIZ; how it was run: as §1
[7] = system: Penicillium chrysogenum; assay: Antimicrobial activity against Penicillium chrysogenum NCIM 707 at 500 ug/disk after 72 hrs by disk diffusion method
How it was run: (§4)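 Disc diffusion on Sabouraud's dextrose agar. 100 µl of fungal suspension at 10⁶ CFU/ml is spread on the plate. Discs carry test compounds at two loadings in DMSO; DMSO alone is the negative control. Clotrimazole disc is the positive reference. Plates are incubated at 27 °C for 72 h, and the zone of inhibition diameter is measured.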

[8] = system: Aspergillus fumigatus; assay: Antimicrobial activity against Aspergillus fumigatus NCIM 902 at 1000 ug/disk after 72 hrs by disk diffusion method; how it was run: as §4
[9] = system: Bacillus cereus; assay: Antimicrobial activity against Bacillus cereus NCIM 2155 at 1000 ug/disk after 24 hrs by disk diffusion method; how it was run: as §3
[10] = system: Pseudomonas aeruginosa; assay: Antimicrobial activity against Pseudomonas aeruginosa NCIM 2200 at 500 ug/disk after 24 hrs by disk diffusion method; how it was run: as §1
[11] = system: Aliivibrio fischeri; assay: Antimicrobial activity against Vibrio fischeri NCIM 2154 at 500 ug/disk after 24 hrs by disk diffusion method; details: NCIM 2154, 24 h, read-out: DIZ; how it was run: as §1
[12] = system: Rhodococcus corynebacterioides; assay: Antimicrobial activity against Corynebacterium rubrum NCIM 2252 at 500 ug/disk after 24 hrs by disk diffusion method; details: Rhodococcoides corynebacterioides, NCIM 2252, 24 h; read-out: DIZ; how it was run: as §3
[13] = system: Trichoderma viride; assay: Antimicrobial activity against Trichoderma viride NCIM 1195 at 1000 ug/disk after 72 hrs by disk diffusion method; details: NCIM 1195, 72 h, read-out: DIZ
How it was run: (§5)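 Fungal disc diffusion. 100 µl of suspension at 10⁶ CFU/ml was spread on Sabouraud's dextrose agar. Discs carrying test compound in DMSO were applied, with a DMSO-only disc as negative control. Plates were incubated at 27 °C for 72 h, and the zone of inhibition diameter was measured.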

[14] = system: Aspergillus parasiticus; assay: Antimicrobial activity against Aspergillus parasiticus NCIM 904 at 1000 ug/disk after 72 hrs by disk diffusion method; details: NCIM 904, 72 h, read-out: DIZ; how it was run: as §4
[15] = system: Rhodotorula mucilaginosa; assay: Antimicrobial activity against Rhodotorula rubra NCIM 3174 at 1000 ug/disk after 72 hrs by disk diffusion method; details: NCIM 3174, 72 h, read-out: DIZ; how it was run: as §5
[16] = system: Staphylococcus; assay: Antimicrobial activity against Staphylococcus albus NCIM 2178 at 500 ug/disk after 24 hrs by disk diffusion method; how it was run: as §1
[17] = system: Trichoderma viride; assay: Antimicrobial activity against Trichoderma viride NCIM 1195 at 500 ug/disk after 72 hrs by disk diffusion method; details: NCIM 1195, 72 h, read-out: DIZ; how it was run: as §5
[18] = system: Bacillus subtilis; assay: Antimicrobial activity against Bacillus subtilis NCIM 2063 after 24 hrs by serial dilution method; details: NCIM 2063, 24 h
How it was run: (§6)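 Broth dilution MIC in nutrient broth, run only for organisms found sensitive in disc diffusion. Compounds are two-fold serially diluted in 1 ml sterile broth per tube, spanning 3.9 to 1000. Inoculated tubes are incubated at 37 °C for 24 h.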

[19] = system: Lipomyces lipofer; assay: Antimicrobial activity against Lipomyces lipofer NCIM 3252 at 500 ug/disk after 72 hrs by disk diffusion method; how it was run: as §4
[20] = system: Trichoderma viride; assay: Antimicrobial activity against Trichoderma viride NCIM 1195 after 72 hrs by serial dilution method; details: NCIM 1195, 72 h
How it was run: (§7)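 MIC by broth dilution in Sabouraud's dextrose broth, run only on fungi found sensitive in the disc assay. Twofold serial dilutions were made in 1 ml broth per tube, covering 3.9 to 1000. Inoculated tubes were incubated at 27 °C for 72 h.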

[21] = system: Escherichia coli; assay: Antimicrobial activity against Escherichia coli NCIM 2065 at 500 ug/disk after 24 hrs by disk diffusion method; how it was run: as §3
[22] = system: Rhodococcus corynebacterioides; assay: Antimicrobial activity against Corynebacterium rubrum NCIM 2252 at 1000 ug/disk after 24 hrs by disk diffusion method; details: Rhodococcoides corynebacterioides, NCIM 2252, 24 h; read-out: DIZ; how it was run: as §3
[23] = system: Aspergillus parasiticus; assay: Antimicrobial activity against Aspergillus parasiticus NCIM 904 after 72 hrs by serial dilution method; details: NCIM 904, 72 h; how it was run: as §2
[24] = system: Pseudomonas aeruginosa; assay: Antimicrobial activity against Pseudomonas aeruginosa NCIM 2200 at 1000 ug/disk after 24 hrs by disk diffusion method; how it was run: as §3
[25] = system: Klebsiella aerogenes; assay: Antimicrobial activity against Klebsiella aerogenes NCIM 2239 at 500 ug/disk after 24 hrs by disk diffusion method; how it was run: as §3
[26] = system: Bacillus cereus; assay: Antimicrobial activity against Bacillus cereus NCIM 2155 at 500 ug/disk after 24 hrs by disk diffusion method; how it was run: as §3
[27] = system: Proteus vulgaris; assay: Antimicrobial activity against Proteus vulgaris NCIM 2027 at 1000 ug/disk after 24 hrs by disk diffusion method; how it was run: as §3
[28] = system: Rhodotorula mucilaginosa; assay: Antimicrobial activity against Rhodotorula rubra NCIM 3174 after 72 hrs by serial dilution method; details: NCIM 3174, 72 h; how it was run: as §7
[29] = system: Rhodotorula mucilaginosa; assay: Antimicrobial activity against Rhodotorula rubra NCIM 3174 at 500 ug/disk after 72 hrs by disk diffusion method; details: NCIM 3174, 72 h, read-out: DIZ; how it was run: as §5
[30] = system: Escherichia coli; assay: Antimicrobial activity against Escherichia coli NCIM 2065 after 24 hrs by serial dilution method; details: NCIM 2065, 24 h; how it was run: as §6
[31] = system: Aspergillus fumigatus; assay: Antimicrobial activity against Aspergillus fumigatus NCIM 902 at 500 ug/disk after 72 hrs by disk diffusion method; how it was run: as §4
[32] = system: Aspergillus flavus; assay: Antimicrobial activity against Aspergillus flavus NCIM 902 at 1000 ug/disk after 72 hrs by disk diffusion method; details: NCIM 902, 72 h, read-out: DIZ; how it was run: as §4

| MIC [2] | MIC [18] | MIC [20] | MIC [23] | MIC [28] | MIC [30] | SMILES | zone of inhibition at 1000 µg/disc [4] | zone of inhibition at 1000 µg/disc [6] | diameter of the inhibition zone (DIZ) [9] | zone of inhibition at 500 µg/disc [11] | zone of inhibition at 500 µg/disc [12] | zone of inhibition at 1000 µg/disc [13] | zone of inhibition at 1000 µg/disc [14] | zone of inhibition at 1000 µg/disc [15] | zone of inhibition at 500 µg/disc [17] | zone of inhibition at 1000 µg/disc [22] | diameter of the inhibition zone (DIZ) [26] | zone of inhibition at 500 µg/disc [29] | diameter of the inhibition zone (DIZ) [31] | zone of inhibition at 1000 µg/disc [32] | further results |
| --- | --- | --- | --- | --- | --- | --- | --- | --- | --- | --- | --- | --- | --- | --- | --- | --- | --- | --- | --- | --- | --- |
| 62.5 µg/mL (≈ 174 µM) | 62.5 µg/mL (≈ 174 µM) | 62.5 µg/mL (≈ 174 µM) | 62.5 µg/mL (≈ 174 µM) | 3.9 µg/mL (≈ 10.8 µM) | 125 µg/mL (≈ 347 µM) | O=C1CCCC2=C1C(c1ccccc1Cl)c1ccc3ccccc3c1N2 (centres undefined) | 10 mm | 9 mm | inactive | 7 mm | 7 mm | 10 mm | 10 mm | 16 mm | 9 mm | 8 mm | inactive | 13 mm | inactive | 9 mm | diameter of the inhibition zone (DIZ) ([1]; Salmonella enterica subsp. enterica serovar Typhimurium): inactive; diameter of the inhibition zone (DIZ) [3]: inactive; diameter of the inhibition zone (DIZ) [5]: inactive; diameter of the inhibition zone (DIZ) [7]: inactive; zone of inhibition at 1000 µg/disc ([8]; NCIM 902, 72 h, read-out: DIZ): 9 mm; diameter of the inhibition zone (DIZ) [10]: inactive; diameter of the inhibition zone (DIZ) [16]: inactive; diameter of the inhibition zone (DIZ) [19]: inactive; diameter of the inhibition zone (DIZ) [21]: inactive; diameter of the inhibition zone (DIZ) [24]: inactive; diameter of the inhibition zone (DIZ) [25]: inactive; diameter of the inhibition zone (DIZ) [27]: inactive |
| 125 µg/mL (≈ 366 µM) | 31.2 µg/mL (≈ 91.4 µM) | 31.2 µg/mL (≈ 91.4 µM) | 15.6 µg/mL (≈ 45.7 µM) | 7.8 µg/mL (≈ 22.8 µM) | 125 µg/mL (≈ 366 µM) | O=C1CCCC2=C1C(c1ccc(O)cc1)c1ccc3ccccc3c1N2 (centres undefined) | 11 mm | 9 mm | inactive | 7 mm | 7 mm | 11 mm | 13 mm | 14 mm | 10 mm | 9 mm | inactive | 12 mm | inactive | 8 mm | zone of inhibition at 500 µg/disc ([1]; Salmonella enterica, NCIM 2501, 24 h, read-out: DIZ): 7 mm; zone of inhibition at 1000 µg/disc ([3]; NCIM 2239, 24 h, read-out: DIZ): 10 mm; zone of inhibition at 500 µg/disc ([5]; NCIM 2027, 24 h, read-out: DIZ): 7 mm; zone of inhibition at 500 µg/disc ([7]; NCIM 707, 72 h, read-out: DIZ): 9 mm; diameter of the inhibition zone (DIZ) [8]: inactive; zone of inhibition at 500 µg/disc ([10]; NCIM 2200, 24 h, read-out: DIZ): 7 mm; zone of inhibition at 500 µg/disc ([16]; NCIM 2178, 24 h, read-out: DIZ): 8 mm; zone of inhibition at 500 µg/disc ([19]; NCIM 3252, 72 h, read-out: DIZ): 10 mm; zone of inhibition at 500 µg/disc ([21]; NCIM 2065, 24 h, read-out: DIZ): 7 mm; zone of inhibition at 1000 µg/disc ([24]; NCIM 2200, 24 h, read-out: DIZ): 9 mm; zone of inhibition at 500 µg/disc ([25]; NCIM 2239, 24 h, read-out: DIZ): 7 mm; zone of inhibition at 1000 µg/disc ([27]; NCIM 2027, 24 h, read-out: DIZ): 9 mm |
